Assay outcomes (PubChem)
Compounds with a hit are over-represented: about 1.3% of the library has one in this group of screens.
MT1-MMP act inh = MT1-MMP (human) activation inhibition; P50281; HT1080 RFP-PRO-GFP cells, GFP/RFP ratio fluorescence, overnight; percent of plate control window, DMSO zero; GFP/RFP ratio change, % at 20 µM; 360,000 compounds, 0.061% hits; AID 651647;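 active = GFP/RFP ratio change of at least 30% with cell ATP level not reduced by more than half and red fluorescence within 50% of control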
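Assay system – RFP-PRO-GFP reporter HT1080 cells · Compound dosing – single dose of 20 µM compound, 1% DMSO final · Incubation – overnight compound exposure at 37 °C · Measure – GFP/RFP fluorescence ratio · Benchmarks – DMSO wells and RFP-L50D-GFP cells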
TMEM16A act = mouse TMEM16A channel activation, primary screen; B-score at 10 µM; Q8BHY3; HEK293 TMEM16A/YFP-H148Q/I152L, iodide quench fluorescence; hits give low values; 340,000 compounds, 0.3% hits;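 active = fluorescence-ratio B-score plate-corrected deviation score at least 3 library SD below zero, with starting fluorescence score within 5 deviations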;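 also: channel opened by trigger with iodide after compound preincubation; score built on the fluorescence ratio of max minus min over baseline; more negative score means more quench and so TMEM16A activation or potentiation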
DAGLB inh = diacylglycerol lipase beta (human) inhibition | Q8NCG7 | HEK293T DAGLB membrane lysate, EnzChek fluorogenic substrate | inhibition, % at 5.17 µM | 340,000 compounds, 0.059% hits | AID 504411; in the data active = inhibition above about 34%;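 also: 0% = enzyme with vehicle and 100% = wells lacking enzyme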
ANO1 block = mouse TMEM16A channel inhibition, primary screen | Q8BHY3 | HEK293 TMEM16A/YFP iodide influx fluorescence, ionomycin | normalized B-score (activity score, 25-100; higher = stronger inhibition) at 10 µM | 310,000 compounds, 1.2% hits | AID 588511;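 active = ratio plate-corrected score three or more library SD toward inhibition, starting fluorescence score within five deviations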;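 also: score derived from kinetic fluorescence span divided by baseline fluorescence per well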
TMEM16A reconf = TMEM16A (mouse) chloride channel inhibition, re-confirmation | shares compounds with ANO1 block | HEK293 TMEM16A/YFP-H148Q, iodide quench fluorescence; ionomycin added to raise cell calcium | inhibition, % at 10 µM | 2,300 compounds, 39% hits;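 active = mean duplicate percent inhibition, scaled so buffer wells are 0 and the reference blocker 100, over three buffer SD above buffer mean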
TMEM16A Ca cntr = counter-screen for TMEM16A inhibitors: effect on calcium mobilization. shares compounds with ANO1 block. TMEM16A/YFP HEK293, Fluo4 calcium mobilization. calcium response (% of ionomycin), % at 10 µM. 2,300 compounds, 2% hits. AID 652231;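 active = duplicate-averaged calcium signal over 20% of the ionomycin maximum, relative to buffer baseline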;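 also: each well's signal is peak minus trough fluorescence divided by its pre-addition baseline; 0% = buffer wells and 100% = ionomycin wells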
Parental YFP cnt = parental YFP-HEK293 iodide quench counter-screen activity | shares compounds with ANO1 block | ionomycin | YFP ratio F(max-min)/F0 at 10 µM | 2,300 tested, under 10 active | AID 652233;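 active = yellow fluorescent protein signal ratio exceeding the buffer control mean by over 5 SD of those controls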;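 also: ratio is mean of duplicate wells from kinetic YFP trace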
ClC-1 rat inh = blocks the rat ClC-1 voltage-dependent chloride channel; shares compounds with ANO1 block; CHO ClC-1-YFP, iodide influx fluorescence quench; iodide control reads 0, buffer control 100; ratio percent, % at 10 µM; 2,300 tested, under 10 active; AID 652236;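 active = duplicate-mean ratio percent above the mean of iodide-only control wells, which defines zero, plus 5 of their SD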;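 also: higher percent means stronger block of ClC-1 iodide influx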
Active calls of the source: *; i = inactive; · = no result given.

SMILES	MT1-MMP act inh	TMEM16A act	DAGLB inh	ANO1 block	TMEM16A reconf	TMEM16A Ca cntr	Parental YFP cnt	ClC-1 rat inh
O=C(c1ccc(F)cc1)C1CCN(C(=O)N2CCOCC2)CC1	-5	i	2	i	i	i	-1.1	-12
CN1CCN(/N=C/c2ccc(N(c3ccccc3)c3ccccc3)cc2)CC1	-14	i	3	100*	32%*	i	-0.93	-3
O=S1(=O)CC(N2CCN(CCO)CC2)CN1Cc1ccccc1 (stereo not given)	2	·	·	·	·	·	·	·
O=S(=O)(/C=C/C=C/S(=O)(=O)c1ccccc1)c1ccccc1	-2	i	-1	·	·	·	·	·
CC(=O)N(/N=C1\Sc2ccccc2C1=O)c1cccc(C)c1	-13	i	4	i	i	i	-1.1	-16
N#CC1=C(N)N2C(=C(C#N)C1c1ccc(Br)cc1)Nc1ccccc12 (stereo not given)	·	·	·	25*	16%*	i	-1.1	-16
Cc1ccc(N2CC(C(=O)N3CCN(c4ccccn4)CC3)CC2=O)cc1 (stereo not given)	1	i	1	·	·	·	·	·
O=C(CCc1nc2ccccc2[nH]1)Nc1ccc(F)cc1	3	i	-3	25*	i	i	-1.1	-4
COc1ccc(C(=O)Nc2ccc(C)c(S(=O)(=O)N3CCCCCC3)c2)cc1	1	i	-5	100*	i	i	-1.1	-2
CCCCOc1nc2ccccc2nc1NS(=O)(=O)c1ccc(F)cc1	-6	i	8	25*	i	i	-0.99	-11
O=C(NCCCSc1ccccc1)c1cc(Br)ccc1O	-1	i	-9	100*	52%*	i	-1.3	-24
Cc1ccn(CC(=O)N2CCCC(N3CCN(c4cccc(C(F)(F)F)c4)CC3)C2)n1 (stereo not given)	4	·	2	·	·	·	·	·
CCOc1ccc(C(=O)CCC(=O)N2CCN(S(=O)(=O)c3cccc(F)c3)CC2)cc1	-4	i	-1	·	·	·	·	·
COCCNC(=O)C1(C)CCCN(C(=O)COc2ccccc2)C1 (stereo not given)	-1	·	·	·	·	·	·	·
O=S(=O)(Nc1nc2ccccc2nc1OCC(F)(F)F)c1cccs1	-1	i	0	25*	i	i	-0.95	-1
N#Cc1nc(Cc2cccc3ccccc23)oc1N1CCOCC1	-4	i	-4	i	·	·	·	·
COc1ccc(-n2c(C)cc(C(=O)COC(=O)Cn3cnc4ccccc43)c2C)cc1	0	i	3	100*	23%*	i	-1.2	-10
Nc1ccn(CC(=O)NCCNc2ccc([N+](=O)[O-])cn2)c(=O)n1	2	i	-1	·	·	·	·	·
O=C(Cn1[nH]c(=O)c2ccccc2c1=O)OCC(=O)N(Cc1ccccc1)Cc1ccccc1	-1	i	-2	100*	i	24%*	-0.9	-14
Cc1nc2c(cc(Oc3ccc(S(=O)(=O)N4CCOCC4)cn3)c3ccsc32)s1	-2	i	-2	25*	i	i	-1	-19
COc1ccc(Cc2nnc(SC)n2-c2ccc(F)cc2)cc1OC	2	·	·	·	·	·	·	·
N#Cc1c(N2CCN(C(=O)c3ccccc3)CC2)nc(-c2ccccc2)c2c1CCCC2	-24	i	-7	i	·	·	·	·
NS(=O)(=O)c1cccc(NC(=O)CSc2nc3nc(-c4cccs4)cc(C(F)(F)F)c3c(=O)[nH]2)c1	-1	i	9	i	·	·	·	·
O=C1c2cccc3c(N4CCCCC4)ccc(c23)C(=O)N1CCO	-231	i	-20	i	i	i	-1.1	-50
CC(=O)O[C@@H](Cc1ccc(O)cc1)C(=O)CC(C)C	-1	·	·	·	·	·	·	·
SMILES	MT1-MMP act inh	TMEM16A act	DAGLB inh	ANO1 block	TMEM16A reconf	TMEM16A Ca cntr	Parental YFP cnt	ClC-1 rat inh
CSc1ccccc1NC(=O)CN(C)CC(=O)NCc1ccccc1	1	i	-1	i	·	·	·	·
Nc1cc(N)nc(SCCOc2ccccc2)n1	11	i	0	i	·	·	·	·
COC(=O)CN1C(=O)CSc2ccc(S(=O)(=O)N3CCC(C)CC3)cc21	0	·	·	·	·	·	·	·
COc1ccc(N2CCN(C(=O)C3CCCN(S(=O)(=O)c4ccc5c(c4)oc(=O)n5C)C3)CC2)cc1 (stereo not given)	-4	i	1	i	·	·	·	·
COc1ccccc1-c1cnc2c(c1)C(=O)N([C@@H](C)CO)C[C@@H](C)[C@H](CN(C)C(=O)c1cccnc1)O2	-1	·	0	·	·	·	·	·
CN(C)c1ccc(N=C/C=C2\N(C)c3ccccc3C2(C)C)cc1	-2	i	10	i	i	i	-0.52	46
C=CCOc1ccc(/C=C2\SC(=S)N(NS(=O)(=O)c3ccccc3)C2=O)cc1	2	i	20	100*	88%*	i	-1.1	-48
COC(=O)[C@]12CCCCC=C1N(Cc1ccc3c(c1)OCO3)C(=O)[C@H](CC(=O)NCC13CC4CC(CC(C4)C1)C3)C2	-25	·	·	·	·	·	·	·
Nc1c(C(=O)Nc2nc3ccccc3s2)sc2nc(-c3cccs3)ccc12	-148	i	-39	i	i	i	-0.62	20
COC(=O)c1ccc(CNC(=O)COC(=O)C23CC4CC(CC(C4)C2)C3)cc1	0	i	-5	i	·	·	·	·
CC(=O)NS(=O)(=O)c1ccc(NC(=O)c2ccccc2F)cc1	3	i	2	25*	i	i	-0.85	-3
CCOC(=O)c1c(NC(=O)CSc2nnc(-c3c[nH]c4ccccc34)n2CCOC)sc2c1CCCC2	-3	i	4	i	·	·	·	·
CCS(=O)(=O)Nc1cccc(C2=NN(S(=O)(=O)c3ccc(C)cc3)C(c3cccs3)C2)c1 (stereo not given)	-2	i	0	i	·	·	·	·
CC(C)(C)NS(=O)(=O)c1cc(C(=O)Nc2sccc2C#N)ccc1Cl	-22	i	4	i	i	i	-1	-14
COC(=O)[C@]12CCCCC=C1N(Cc1ccccc1)C(=O)[C@H](CC(=O)N1CCC(c3ccccc3)CC1)C2	-1	·	·	·	·	·	·	·
CC(C)C(=O)N1CCC1(C)C(=O)Nc1ccc(-n2cncn2)cc1 (stereo not given)	1	·	·	·	·	·	·	·
Nc1cc2[nH]c(=O)c3ccccc3c2cc1[N+](=O)[O-]	5	i	16	·	·	·	·	·
